# From the EternaBench riboswitch data
# Tested on: MS2 coat protein
# Assay: apparent Kd, MS2 coat protein; higher = weaker binding; RNA-MaP array; FMN 200 µM where present
# Method in brief: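 Binding was read on Illumina sequencing-chip clusters where stalled E. coli RNA polymerase had transcribed each design. A titration of SNAP-549-labelled MS2 coat protein began at 0.7 or 1.5 nM and doubled to 3 µM, once without ligand and once with constant ligand, in 100 mM Tris-HCl pH 7.5, 80 mM KCl, 4 mM MgCl2, BSA, DTT, yeast tRNA and Tween-20. The apparent Kd is the median of filtered per-cluster binding-curve fits, based on green signal normalised to red-channel RNA signal and control-cluster median Fmax.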
# [1] = designed as: ON switch for flavin mononucleotide, no ligand
# [2] = ligand present: flavin mononucleotide, designed as: ON switch for flavin mononucleotide
# [3] = designed as: OFF switch for flavin mononucleotide, no ligand
# [4] = ligand present: flavin mononucleotide, designed as: OFF switch for flavin mononucleotide
Sequence,apparent Kd [1],apparent Kd [2],apparent Kd [3],apparent Kd [4]
CCUAAGGACACAGGAUAUAGCGUGGUGGCUGGGCUCCAACGGCGAGUGGCGCUAGAAGGGUGACCACAUGAGGAUCACCCAUGU,537 nM,214 nM,–,–
AUCCAUUGAGAGAAGGGAGUACAUGAGGAUCACCCAUGUGGUCGUUCAUACUCAGGAUAUCUAACUGGGUUAGUGGCGCACGCC,–,–,166 nM,367 nM
GUUAACACAUGAGGAUAUGCUCGCAUUUCAAGAGCAGAAGGUAUGUCUAUAGACAUGAGGAUCACCCAUGUAUUUAUCAUUGAA,274 nM,52.6 nM,–,–
UGGUGUGAAGGAUAUACAUGAGGAUCACCCAUGUAUGAGGUGUGUGUUGAGGUGGAGGGUAGAAGGUCAGGUGG,–,–,30.1 nM,30.6 nM
UCCUUCUGUUGAGGAUAUGUAAGACAGCGGCUGCUAUUGCGGCACGCUGAUACAGAAGGCAACAUGAGGAUCACCCAUGUUCAA,–,–,26.4 nM,205 nM
AUGGGUUAAGGAGGAUAUAGAGGGAGAAGUAAACAUGAGGAUCACCCAUGUAUUUAAUUAGUUUACUAGAAGGCUUGUGAUUGU,33.6 nM,41.5 nM,–,–
GCUAUAGCGGAGGAUAUCCCGAAAAGAAGUUUAGGAGAAGGCCGCACAUGAGGAUCACCCAUGUGAGUCCGCAA,–,–,22.7 nM,119 nM
AGUUAUUCAGGAUAUGGUGUGUUAUACAUGAGGAUCACCCAUGUGGGUCCUGGUUAGGCCUCAGAAGGGAAUGUUA,–,–,703 nM,534 nM
GCUCUGUCAGGAUAUCAGGCUGACGGAACUUGGCUGUUAGAUGAGAAGGGACAUGAGGAUCACCCAUGUAAAAU,–,–,33.8 nM,34.8 nM
AUCAGCUCGUCAGGAUAUACGUCACUGCGUCAGCAGUGCGGUAAGAUCACAUGAGGAUCACCCAUGUAGAAGGGACGAGCUGAU,–,–,6.4 nM,20.1 nM
GGUACCUUCACAGGAUAUGCUAUGGUUUCCGUAGCAGAAGGGUGAUACAUGAGGAUCACCCAUGUGGUGCCAGGGCGUGAGCCC,387 nM,293 nM,–,–
AGUUUUGUACAUGAGGAUCACCCAUGUUAAUAUGUGGUAGUCAGAAGGCAUUGUUAGUGUUUAUAUGAGGAUAUGAUUAGUCAG,50.3 nM,26.4 nM,–,–
ACAAAUGGAGGAUAUACAUGAGGAUCACCCAUGUUUAUCCUACAUAUGUGAUCCUCAUGUAGAAGGCCAUUUGA,–,–,11.4 nM,10.8 nM
UCGGAGAAAGGAUAUACACCAAGGGUAUAGUAGGAUCCUGGACAUGAGGAUCACCCAUGUAGAAGGUUCACUGC,–,–,60.1 nM,31.1 nM
AAUUCUAGGGUCAGCCUUAACACAUGAGGAUCACCCAUGUACAGAAGGCGAAGCAAAUGGACACUCGAGGAUAUGUACACUCCG,–,–,6.22 nM,8.01 nM
GGAAAUUAGCAAGGAUAUCGGCUCACUAUUACUUUAUGCCCUAGGACAUGAGGAUCACCCAUGUACGAGAAGGUGCUAACUACA,–,–,28.5 nM,31.1 nM
UCCGCGGACAUAGGAUAUACUGCGAAAUUUCUAGUAGAAGGGUGACCGCACGUGCGAACUGUACAUGAGGAUCACCCAUGUACU,21.4 nM,23.1 nM,–,–
AACGUGUAAGGAUAUGCUGCUCGUCACGAAAGUGAUGAGUAGCAGAAGGUACAUGAGGAUCACCCAUGUAAAGA,–,–,31.8 nM,67 nM
ACGACGAAAGUCGAACGAUGUAGCAGAAGGACAUGAGGAUCACCCAUGUCAGCUGUAACAGCCAUGUAGGAUAUGCUACAUCGG,–,–,4.37 nM,5.85 nM
AACUAAGUAUUAAUGGUGUCUGACAGAAGGCAAUAGAAUGAGACCGACAUGAGGAUCACCCAUGUUGAGGAUAUGUCUAGCUAC,–,–,6.33 nM,7.27 nM
AAAACAUGAGGAUCACCCAUGUUUAGAUCGGUCGAUAGAAGUGAGGAUAUACUAAGUUAAGGCUGGUAGAAGGCACUGGGUACA,26.9 nM,27.5 nM,–,–

Sequence,apparent Kd [1],apparent Kd [2],apparent Kd [3],apparent Kd [4]
GCGAGCAUACAGAAGGGAUCGUCGUAGCGGCUGUCAGGAUAUGUAGCUUGGCCUAAACAUGAGGAUCACCCAUGUAUAAUGCUA,175 nM,21 nM,–,–
AUUUCGUCAGGAUAUCCUAGUAAUUGUUUCAUAUUUUCAUAGGAGAAGGGACAUGAGGAUCACCCAUGUUUGUC,–,–,25.5 nM,24.5 nM
AAGAAGUCAGGAUAUCCAGCUCGUCACUUGCGUGAUGAGUUGGAGAAGGGACAUGAGGAUCACCCAUGUAAAGA,–,–,56.1 nM,49.3 nM
AAGAAGCUCACAGGAUAUCAGUAUAUGCGAUCUAGCGUAUUAAUGAACUGCUGAGAAGGGUGAGACAUGAGGAUCACCCAUGUA,23.3 nM,62.2 nM,–,–
UUAAUGAAGUAAGGAUAUACAUGAGGAUUUCUCGUAGAAGGUACUAUACAUGAGGAUCACCCAUGUGCCGGUCAGAAGACUGGA,433 nM,274 nM,–,–
GCGUAACAUGAGGAUCACCCAUGUGCCCGAGAAUUCGGGCCGAGAAGGGUGACCGGACGUAUGGCACAGGAUAUCGACGUUUUG,33.6 nM,48.4 nM,–,–
UUUGUCAUCGAGAAGGCCUCAACAUGAGGAUCACCCAUGUUGUAAUAUGGGAGGAUAUCGAUGAUACAGCUACGUUUCGUAAAA,20 nM,5.58 nM,–,–
GGUACUCAAAGAGUACCAAUACGAACAUGAGGAUCACCCAUGUAGGAUAUGCUAUCGAAACGAUAGCAGAAGGACAUGUGCCUU,–,–,26.4 nM,218 nM
GUACAUGAGCAGAAGGGCAUUUAAUUAGAUUUUUAUGUUGAUCAGAUAUGCAGGAUAUGUUAAACAUGAGGAUCACCCAUGUAC,235 nM,44.2 nM,–,–
UCUACUUUACAUGAUUCAUCAACACAGGAUAUACCCGCAACAUGAGGAUCACCCAUGUAGGCCCGGUAGAAGGGUGCUUGGGAA,10.8 nM,6.43 nM,–,–
CACAAGAAAGUCGAACCGCUAUCUAGAAGGACAACAUGACAACAUGAGGAUCACCCAUGUCAUAUGUAGGAUAUGGAUGGUGGG,–,–,8.94 nM,9.14 nM
GAUAGGACAGAGAAGGACGUAGCUAGAGAUACUAGCAUAUGAACCUUCACAUGAGGAUCACCCAUGUAGGAUAUCUGUCCUAUC,–,–,3.34 nM,3.35 nM
CAAUUUAUAACAGGAUAUAUAAUACAAUGAUUAAUAGAAGGGUUUAAUACAUGAGGAUCACCCAUGUCAUGUGUCAUAAUUACC,–,–,40.1 nM,32 nM
AAGAAGUGAGGAUAUGCUGCUCGUCACUUGCGUGAUGAGUAGCAGAAGGCACAUGAGGAUCACCCAUGUGAAAA,–,–,26 nM,43.3 nM
CGAGUCAUAGCUCCUUAGCCAGCCAGAAGGGUCUACAUGAGGAUCACCCAUGUGGUCUCGAAGGGACAGGAUAUGGAGGGCGUA,–,–,5.39 nM,7.36 nM
CCUCGACAUGAGGAUCACCCAUGUCAGGAUAUUGUGUUUUUGGUUUUUUACCUUUAGGCAAGAAGGGAUGUGUG,–,–,16 nM,21.4 nM
CGUGCGUAUGUGAGGAUAUGCUGGUCCUUGGAUCAGCAGAAGGCACAUGAGGAUCACCCAUGUGGUGUCGUACA,–,–,273 nM,20.1 nM
GCCAUCGCAUGAGGAUAUGGCACCGUUUCGGUGCCAGAAGGCAUGUCAUAAGACAUGAGGAUCACCCAUGUAGUUAAGAUGGCA,741 nM,47.6 nM,–,–
CGGGAGUCAGGAUAUACGAACAUGUCGCCAGAUGUCAAGGUACAUGAGGAUCACCCAUGUAGAAGGGAGGAGAU,–,–,80.6 nM,72.7 nM
GUGAGUAGUCAGGAUAUGCUGUACAAAAGUACAGCAGAAGGGAUUACAUGAGGAUCACCCAUGUUUUCUUCAUG,–,–,83.5 nM,564 nM
GUCUCGAUGUAAGGAUAUGCAGUGGAUAACACUGCAGAAGGUACAUGAGGAUCACCCAUGUAACUCUAAUAAUAAUAACGAGAC,–,–,13.1 nM,17.3 nM
